One data set has as its system Erythrocyte. Briefly: Hemolytic activity in human erythrocytes at […] incubated for 1 hrs. Conditions: erythrocyte, 1 h, […]. The format is toxicity, cell-based.
The subject of data set [1] is Bacillus cereus. Kind of data set: Bactericidal activity against Bacillus cereus ATCC 10987 at 16 uM measured upto 24 hrs by CLSI based broth microdilution method. The class given is functional, organism-based. The method in brief: (§1)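 Each well then used as a 10% inoculum into fresh cMHB and incubated at 37 °C for 24 h. No regrowth in the MIC range was scored bactericidal, regrowth bacteriostatic. Triplicate.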
Background: In broth dilution the organism is exposed to a series of concentrations in liquid medium.

The test system of data set [2] is Bacillus cereus. Briefly: Antibacterial activity against Bacillus cereus ATCC 10987 assessed as decrease in membrane integrity at 2x MIC incubated for 18 hrs by propidium iodide staining assay. The format is functional, organism-based. The method in brief:
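B. cereus grown 18 h in LB at 37 °C, washed in 5 mM HEPES pH 7.4 + 5 mM glucose, OD600 0.5, loaded with 10 μg/mL propidium iodide for 10 min. […] Gramicidin S positive control; triplicate.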

In data set [3] the test system is Bacillus cereus. Kind of data set: Inhibition of electron transport chain in Bacillus cereus ATCC 10987 by measuring reduction of resazurin upto 120 min by resazurin dye based assay. To be noted: DDE = dose-dependent effect. The method in brief:
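B. cereus grown in LB to OD600 1, washed and resuspended in cMHB at OD600 0.2 with 100 μg/mL resazurin. Compounds added at the indicated concentrations; resorufin fluorescence (ex/em 550/590 nm) read every 5 min for 125 min. CCCP at 400, 200, 100 μM positive control; untreated cells and medium with resazurin negative controls; triplicate.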

Data set [4] concerns Bacillus cereus. Kind of data set: Antibacterial activity against Bacillus cereus ATCC 10987 assessed as membrane potential change at 0.5 to 2X MIC incubated for 20 mins by DiSC3(5) staining based assay. The class given is functional, organism-based. The method in brief: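 B. cereus grown in LB to OD600 1, washed in glucose-HEPES pH 7.4, OD600 0.5, loaded with 2 μM DiSC3(5) for 20 min at 37 °C for baseline. […] Gramicidin S positive control; untreated cells and dye-only medium negative controls; triplicate.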

Another data set concerns Clostridium perfringens. Briefly: Antibacterial activity against Clostridium perfringens CECT376 incubated for 24 hrs by CLSI based broth microdilution method. The class given is functional.
In data set [5] the test system is Bacillus cereus. Briefly: Antibacterial activity against Bacillus cereus ATCC 10987 incubated for 20 hrs by CLSI based broth microdilution method. The format is functional.
Data set [6] relates to Enterococcus faecalis. Briefly: Antibacterial activity against Enterococcus faecalis LMG 08222 incubated for 20 hrs by CLSI based broth microdilution method. The format is functional.
The subject of data set [7] is Staphylococcus aureus. Kind of data set: Antibacterial activity against Staphylococcus aureus LMG 8224 incubated for 20 hrs by CLSI based broth microdilution method. The class given is functional.
Another data set relates to Clostridioides difficile. Briefly: Antibacterial activity against Clostridium difficile CECT531 incubated for 24 hrs by CLSI based broth microdilution method. The format is functional.
Data set [8] relates to Staphylococcus aureus. Briefly: Antibacterial activity against Staphylococcus aureus LMG 15975 incubated for 20 hrs by CLSI based broth microdilution method. The class given is functional.
Data set [9] concerns Enterococcus faecalis. Briefly: Antibacterial activity against Enterococcus faecalis LMG 16216 incubated for 20 hrs by CLSI based broth microdilution method. The format is functional.
Data set [10] relates to Bacillus cereus. Kind of data set: Antibacterial activity against Bacillus cereus ATCC 14579 incubated for 20 hrs by CLSI based broth microdilution method. The class given is functional.
In data set [11] the test system is Enterococcus faecalis. Briefly: Antibacterial activity against Enterococcus faecalis V583 incubated for 20 hrs by CLSI based broth microdilution method. The format is functional.
Data set [12] in a line: Antibacterial activity against Clostridium-ihumii AP5 incubated for 24 hrs by CLSI based broth microdilution method. The format is functional.
The next data set concerns Clostridium botulinum. Briefly: Antibacterial activity against Clostridium botulinum CECT551 incubated for 24 hrs by CLSI based broth microdilution method. The class given is functional.
A further data set concerns Clostridium beijerinckii. Kind of data set: Antibacterial activity against Clostridium beijerinckii B504 incubated for 24 hrs by CLSI based broth microdilution method. The format is functional.
A further data set concerns Clostridium tetani. Kind of data set: Antibacterial activity against Clostridium tetani CECT 4629 incubated for 24 hrs by CLSI based broth microdilution method. The class given is functional.
The test system of data set [13] is Staphylococcus aureus. Briefly: Antibacterial activity against Staphylococcus aureus LMG 10147 incubated for 20 hrs by CLSI based broth microdilution method. The class given is functional.
Data set [14] in a line: Cytotoxicity against human MRC5 cells assessed as cellular metabolism incubated for 72 hrs by MTT assay. The class given is toxicity, cell-based. The method in brief: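 MRC-5 cells in DMEM (1 g/L glucose) with 10% heat-inactivated FBS, 2 mM glutamine, penicillin/streptomycin, at 37 °C, 5% CO2. 5 × 10^3 cells/well seeded with increasing compound concentrations, 72 h. MTT added for 4 h, formazan dissolved in DMSO, A570 read. Sigmoidal fit for 50% growth reduction vs untreated; three independent experiments in triplicate.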

Data set [15] has as its system Staphylococcus aureus. Briefly: Bactericidal activity against Staphylococcus aureus LMG 8224 measured upto 24 hrs by CLSI based broth microdilution method. The format is functional. The method in brief: as §1
Data set [16] concerns Bacillus cereus. Kind of data set: Bactericidal activity against Bacillus cereus ATCC 10987 measured upto 24 hrs by CLSI based broth microdilution method. The format is functional. An outline of the steps: as §1
Data set [17] relates to Bacillus cereus. Briefly: Antibacterial activity against Bacillus cereus ATCC 10987 assessed as reduction in intracellular ATP levels measured upto 120 min by BacTiter-Glo luminescent cell viability assay. The class given is functional, organism-based. The method in brief:
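B. cereus grown in LB to OD600 1, washed in G-HEPES, resuspended in cMHB at OD600 0.25, treated with 32 μM compound at 37 °C. At 30, 60, 120 min samples mixed with BacTiter-Glo, 5 min room temperature, luminescence read. ATP normalized to OD600, as % of untreated control. CCCP 100 μM positive control; triplicate.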

For data set [18], the system named is Enterococcus faecalis. Briefly: Bactericidal activity against Enterococcus faecalis V583 at 16 uM measured upto 24 hrs by CLSI based broth microdilution method. The class given is functional, organism-based. The method in brief:
as §1

For data set [19], the system named is Staphylococcus aureus. Kind of data set: Bactericidal activity against Staphylococcus aureus LMG 8224 at 16 uM measured upto 24 hrs by CLSI based broth microdilution method. The class given is functional, organism-based. The method in brief:
as §1

For data set [20], the system named is Enterococcus faecalis. Kind of data set: Bactericidal activity against Enterococcus faecalis V583 measured upto 24 hrs by CLSI based broth microdilution method. The class given is functional. The method in brief:
as §1

Data set [21] deals with Bacillus cereus. Kind of data set: Antibacterial activity against Bacillus cereus ATCC 10987 assessed as reduction in intracellular ATP levels at 100 uM measured upto 120 min by BacTiter-Glo luminescent cell viability assay. The format is functional, organism-based. The method in brief: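 B. cereus ATCC10987 was grown in LB at 37 °C to OD600 1, washed three times in G-HEPES, and resuspended in cMHB at OD600 0.25. Cells were exposed at 37 °C to compounds at 32 μM or to CCCP (100 μM, positive control). At 30, 60 and 120 min, BacTiter-Glo luminescence was read. ATP was normalised to OD600 and expressed as % of untreated cells. Run in triplicate.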

≈ marks a conversion by molar mass, not a printed value. Calls of active or inactive are those of the source. The rule behind the calls is not given here.

Consider `CCCCOc1cc(/C=C/c2ccc(OS(=O)(=O)O)cc2)cc(OS(=O)(=O)O)c1`, for which the Activity result in the data set on Erythrocyte is given as “Non-Toxic”. For the same compound, the result in the data set on Bacillus cereus [1], with Bacillus cereus [2] and in the data set on Bacillus cereus [4] was Active. For the same compound, in the data set on Bacillus cereus [3], the inhibition entry was “Dde”.
In the case of `CCCCOc1cc(O)cc(/C=C/c2ccc(O)cc2)c1`, the MIC in the data set on Clostridium perfringens worked out at 64 µM (≈ 18.2 µg/mL); with Bacillus cereus [5] it was 32 µM (≈ 9.1 µg/mL); with Enterococcus faecalis [6], 128 µM (≈ 36.4 µg/mL); against Staphylococcus aureus [7] it was 64 µM (≈ 18.2 µg/mL); in the data set on Clostridioides difficile it was 64 µM (≈ 18.2 µg/mL); against Staphylococcus aureus [8], 32 µM (≈ 9.1 µg/mL). In addition, the MIC turned out to be 128 µM (≈ 36.4 µg/mL) in the data set on Enterococcus faecalis [9]; 32 µM (≈ 9.1 µg/mL) in the data set with Bacillus cereus [10]; 128 µM (≈ 36.4 µg/mL) against Enterococcus faecalis [11]; 64 µM (≈ 18.2 µg/mL) in data set [12]; 32 µM (≈ 9.1 µg/mL) with Clostridium botulinum; 26.6 µM (≈ 7.56 µg/mL) in the data set on Clostridium beijerinckii. Also, the MIC is 16 µM (≈ 4.55 µg/mL) in the data set with Clostridium tetani and 64 µM (≈ 18.2 µg/mL) with Staphylococcus aureus [13].
Turning to `CC[Si](CC)(CC)Oc1cc(O)cc(/C=C/c2ccc(O)cc2)c1`, the IC50 at 72 h in data set [14] is 21.3 µM.
With `CC(C)[Si](Oc1cc(O)cc(/C=C/c2ccc(O)cc2)c1)(C(C)C)C(C)C`, the MIC in the data set with Staphylococcus aureus [15], against Bacillus cereus [16] and in the data set on Enterococcus faecalis [20] was 32 µM (≈ 12.3 µg/mL) each time. Further, the result in the data set on Bacillus cereus [1], in the data set with Bacillus cereus [17], in the data set on Enterococcus faecalis [18], with Staphylococcus aureus [19], with Bacillus cereus [2] and in the data set with Bacillus cereus [4] was Active.
For `N#CC(C#N)=NNc1cccc(Cl)c1`, the outcome with Bacillus cereus [21] was Active.

One may read the MIC as the least concentration at which growth counts as inhibited. Higher therefore signals a need for much substance. By IC50 is commonly meant the concentration that gives 50% inhibition.
